Results as given in ChEMBL document CHEMBL1149792, “Synthesis and adenosine receptor binding studies of some novel triazolothienopyrimidines” (Eur J Med Chem, 2008).

Key:
[1] = target: T1, Adenosine receptor A1 (Rattus norvegicus) (UniProt P25099); assay: Inhibition of rat adenosine A1 receptor at 1 uM
T1 sequence (whole entry): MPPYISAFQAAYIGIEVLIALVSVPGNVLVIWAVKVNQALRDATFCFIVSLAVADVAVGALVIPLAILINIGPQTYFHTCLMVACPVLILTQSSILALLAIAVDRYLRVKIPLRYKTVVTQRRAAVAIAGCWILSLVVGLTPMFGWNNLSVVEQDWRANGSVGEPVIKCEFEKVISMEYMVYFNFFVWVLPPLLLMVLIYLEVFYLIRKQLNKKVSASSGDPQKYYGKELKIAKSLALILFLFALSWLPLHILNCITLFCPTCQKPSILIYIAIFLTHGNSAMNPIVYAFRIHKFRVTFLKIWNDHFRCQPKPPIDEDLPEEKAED
Method in brief: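 Single-concentration screen measured as percent inhibition of [3H]CCPA (0.5 nM) binding to rat cortical membranes, run at room temperature for 90 min with 2.5% DMSO final. Nonspecific binding was defined with 2-chloroadenosine. Separation was by GF/B filtration, with scintillation counting of bound radioactivity.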

Adenosine receptor A1 = target: T2, Adenosine receptor A1 (Rattus norvegicus, UniProt P25099); assay: Displacement of [3H]CCPA from rat adenosine A1 receptor
T2 sequence (P25099 whole entry): T1 sequence (whole entry)
Method in brief: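 Rat brain cortical membranes (from frozen rat brains) were incubated with [3H]CCPA at 0.5 nM at room temperature for 90 min. Compounds were added from DMSO stocks, giving 2.5% DMSO final. 2-Chloroadenosine defined nonspecific binding. Bound radioactivity was separated by GF/B filtration and counted by scintillation. Compounds giving over 20% inhibition in the single-concentration screen were tested at six concentrations to derive Ki.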

CCCc1nc2sc(C)c(C)c2c2n[nH]c(=S)n12
inhibition [1]: 13%

CCCc1nc2sc3c(c2c2n[nH]c(=S)n12)CCCC3
inhibition [1]: 0%

CCc1nc2sc3c(c2c2n[nH]c(=S)n12)CCCC3
inhibition [1]: 56% | Ki (Adenosine receptor A1): 1.17 µM

Cc1sc2nc(C)n3c(=S)[nH]nc3c2c1C
inhibition [1]: 4%

S=c1[nH]nc2c3c4c(sc3nc(-c3ccncc3)n12)CCCC4
inhibition [1]: 0%

Cc1nc2sc3c(c2c2n[nH]c(=S)n12)CCCC3
inhibition [1]: 26% | Ki (Adenosine receptor A1): 4.4 µM

CCc1nc2sc(C)c(C)c2c2n[nH]c(=S)n12
inhibition [1]: 21% | Ki (Adenosine receptor A1): 2.1 µM

Cc1sc2nc(-c3ccccc3)n3c(=S)[nH]nc3c2c1C
inhibition [1]: 0%

O=C(c1ccccc1)c1nc2sc3c(c2c2n[nH]c(=S)n12)CCCC3
inhibition [1]: 0%

Cc1sc2nc(C(=O)c3ccccc3)n3c(=S)[nH]nc3c2c1C
inhibition [1]: 0%

S=c1[nH]nc2c3c4c(sc3nc(-c3ccccc3)n12)CCCC4
inhibition [1]: 0%
